From PubChem
TRPC6 inhibitor – blocks the mouse TRPC6 cation channel; Q61143; AID 2553; actives 1.1% (n = 310,000); HEK293-TRPC6, membrane potential dye, ACh-evoked depolarization; active compounds read low; B-score at 10 µM;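 active means B-score under library mean minus 3 SD, initial fluorescence not abnormally high, positive integrated signal ratio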;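 further: B-score derived from integrated fluorescence ratio over the kinetic read; more negative B-score means stronger inhibition of depolarization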
TRPC6 act – activates the mouse TRPC6 cation channel. AID 2550. Q61143. B-score at 10 µM. HEK293-TRPC6 membrane potential dye fluorescence; active compounds read high. actives 0.13% (n = 310,000);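 active means B-score of the integrated fluorescence ratio above library mean plus 3 SD, and starting fluorescence ratio within library mean plus 5 SD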;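 further: higher score means more depolarization so channel activation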
TRPC4 PAM – allosterically enhances the mouse TRPC4 cation channel. B-score at 10 µM. actives 0.42% (n = 310,000). HEK293 TRPC4beta/mu-opioid, DAMGO EC20, Fluo-4 Ca2+ flux; active compounds read high. Q9QUQ5. AID 2227;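 active means B-score of calcium response area above 5 SD of library B-scores, with initial fluorescence ratio within 5 SD of library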;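 further: B-score of integrated fluorescence ratio over time as area under calcium response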
Target sequence (Q9QUQ5 whole entry, looked up): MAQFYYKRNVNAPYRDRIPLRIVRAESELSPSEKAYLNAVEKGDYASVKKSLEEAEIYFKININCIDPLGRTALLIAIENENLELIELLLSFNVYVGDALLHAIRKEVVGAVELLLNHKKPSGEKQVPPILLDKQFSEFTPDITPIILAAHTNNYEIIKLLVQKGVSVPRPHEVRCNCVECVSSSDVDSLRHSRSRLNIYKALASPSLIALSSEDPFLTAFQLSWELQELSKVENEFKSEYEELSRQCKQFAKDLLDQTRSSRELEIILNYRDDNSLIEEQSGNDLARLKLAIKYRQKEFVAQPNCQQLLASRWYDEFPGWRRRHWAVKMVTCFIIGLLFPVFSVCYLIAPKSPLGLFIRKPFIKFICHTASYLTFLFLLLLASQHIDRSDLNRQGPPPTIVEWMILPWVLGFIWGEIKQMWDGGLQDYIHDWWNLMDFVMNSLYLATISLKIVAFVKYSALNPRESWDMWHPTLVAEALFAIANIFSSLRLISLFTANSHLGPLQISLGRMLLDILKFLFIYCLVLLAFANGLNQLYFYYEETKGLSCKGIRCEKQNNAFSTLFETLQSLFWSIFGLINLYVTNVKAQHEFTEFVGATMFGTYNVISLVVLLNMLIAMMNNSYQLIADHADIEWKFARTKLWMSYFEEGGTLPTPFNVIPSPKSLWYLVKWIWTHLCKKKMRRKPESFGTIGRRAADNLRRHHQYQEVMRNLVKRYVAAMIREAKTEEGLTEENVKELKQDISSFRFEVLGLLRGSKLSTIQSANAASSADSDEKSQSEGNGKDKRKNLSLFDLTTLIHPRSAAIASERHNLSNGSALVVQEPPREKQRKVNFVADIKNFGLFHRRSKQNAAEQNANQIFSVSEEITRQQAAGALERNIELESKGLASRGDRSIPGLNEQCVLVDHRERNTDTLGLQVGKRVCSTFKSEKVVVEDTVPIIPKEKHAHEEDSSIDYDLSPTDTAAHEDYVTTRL
TRPC4 agonist – TRPC4 (mouse) channel activation | Q9QUQ5 | HEK293 TRPC4beta/mu-opioid, Fluo4 calcium fluorescence; active compounds read high | B-score at 10 µM | actives 0.49% (n = 310,000) | AID 2237;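 active means B-score above 5 SD of library B-scores, and initial fluorescence ratio not above library mean plus 5 SD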;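 further: positive B-score marks a calcium rise read as TRPC4 activation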
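Incubation: 45 min room-temperature Fluo4 loading, 110 s read / System: HEK293 cells stably co-expressing mouse TRPC4beta and mu-opioid receptor / Signal: Fluo4 fluorescence, kinetic / Control set: buffer (low) and maximal DAMGO (high) / Measure: integrated baseline-normalised fluorescence ratio, converted to per-well B score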
TRPC4 block – TRPC4 (mouse) channel inhibition. HEK293 TRPC4beta/mu-opioid, DAMGO-evoked Fluo4 calcium flux; active compounds read low. B-score at 10 µM. Q9QUQ5. actives 0.39% (n = 300,000);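 active means B-score over 3 SD under the library average, no early fluorescence shift, positive overall ratio signal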
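Material: HEK293 cells with stable TRPC4beta plus mu-opioid receptor expression; probe or stimulus: DAMGO in two steps, submaximal then maximal; technique: Fluo4 calcium fluorescence by kinetic imaging, 5 s 1 Hz baseline; measure: integrated fluorescence ratio relative to baseline, converted to per-well B score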
TRPC4 sel inh 2 – second check of whether TRPC6 inhibitors also affect mouse TRPC4. shares compounds with TRPC6 inhibitor. HEK293 TRPC4/MOR, membrane potential dye fluorescence; channel activated by saturating DAMGO dose. inhibition, % at 10 µM. actives 42% (n = 920);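 active means compounds whose fluorescence signal differed from control wells by over 3 SD, either direction, in both duplicate plates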
TRPC4 spec – selectivity of TRPC6 inhibitors: effect on mouse TRPC4 | shares compounds with TRPC6 inhibitor | HEK293 TRPC4/mu-opioid, membrane potential fluorescence | activity change, negative = inhibition, % at 10 µM | actives 61% (n = 920) | AID 2777;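 active means rise or fall in signal beyond 3 SD of buffer-only wells in both replicate plates, either sign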;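 further: integrated kinetic ratio of fluorescence range over baseline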
HEK293 MPD ctr 2-1 – second counter-screen for TRPC6 inhibitors: parental HEK293 cells; AID 2779; actives 31% (n = 920); shares compounds with TRPC6 inhibitor; parental HEK293 membrane potential dye fluorescence; maximal acetylcholine challenge after compound addition; signal change vs control, % at 10 µM;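 active means membrane potential signal moving either way by over 3 SD of the maximum-effect control, in both duplicate plates, meaning non-specific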
HEK293 MPD ctr-1 – parental HEK293 nonspecific activity of TRPC6 inhibitors; shares compounds with TRPC6 inhibitor; parental HEK293 membrane potential dye fluorescence; membrane potential signal change, % at 10 µM; actives 60% (n = 920);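 active means membrane potential signal shifting up or down by more than 3 SD of buffer-only wells, on both duplicate plates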
HEK293 MPD ctr-2 – parental HEK293 nonspecific activity of TRPC6 modulators; membrane potential dye fluorescence; actives 51% (n = 2,400); shares compounds with TRPC6 inhibitor; membrane potential signal change, % at 10 µM; AID 488924;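 active means membrane potential signal moves up or down beyond 5 SD from buffer-only wells, on both duplicate plates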
HEK293 MPD ctr 2-2 – second check of TRPC6 modulator effects in parental HEK293 cells; shares compounds with TRPC6 inhibitor; membrane potential dye fluorescence; after compound, maximal acetylcholine stimulation; inhibition, % at 10 µM; actives 14% (n = 2,400);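 active means membrane potential signal drops by more than 5 SD from the mean control signal, in both duplicate plates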;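 further: plate controls were acetylcholine ECmax control wells for no effect and buffer only wells for full effect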
TRPC4 ctr mod – selectivity of TRPC6 modulators against mouse TRPC4 | shares compounds with TRPC6 inhibitor | HEK293 TRPC4/mu-opioid, membrane potential fluorescence | percent change from control (negative = decrease, positive = increase), % at 10 µM | actives 69% (n = 2,400) | AID 488927;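 active means membrane potential signal moved up or down beyond 5 SD of buffer control wells, in both duplicate plates, actives on both sides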;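 further: plate controls were assay buffer wells for no effect and DAMGO maximal-effect wells for full effect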
TRPC4/MOR inh 2 – mouse TRPC4 off-target activity of TRPC6 modulators, second screen; shares compounds with TRPC6 inhibitor; HEK293 TRPC4/mu-opioid, membrane potential dye fluorescence; stimulated with maximal-effect DAMGO; inhibition, % at 10 µM; actives 55% (n = 2,400);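 active means drop in membrane potential signal beyond 5 SD of the control wells in both duplicate plates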;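 further: TRPC4 counter screen for TRPC6 hits run under conditions tuned for TRPC6 not TRPC4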
TRPC6 inh conf – mouse TRPC6 inhibitor confirmation; shares compounds with TRPC6 inhibitor; HEK293-TRPC6, membrane potential dye, ACh-evoked depolarization; inhibition, % at 10 µM; actives 43% (n = 3,300); AID 488960;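 active means fluorescence ratio falls more than 5 SD below the full-stimulation control mean, in both duplicate runs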;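 further: integrated fluorescence ratio of peak minus minimum over baseline after agonist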
TRPC6 act conf – mouse TRPC6 activator confirmation | shares compounds with TRPC6 inhibitor | HEK293-TRPC6 membrane potential dye fluorescence, FDSS | actives 11% (n = 2,800) | activation, % at 10 µM;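 active means ratio signal rise beyond 5 SD above unstimulated control wells' mean, seen in both duplicate runs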;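 further: plate controls were buffer EC0 wells for no effect and acetylcholine ECmax response for full effect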
Numbers without * were called inactive; i = inactive; . = no result given. Only some compounds are listed: those with a hit (about 2.3% of all), similar ones and a draw of the others.

SMILES	TRPC6 inhibitor	TRPC6 act	TRPC4 PAM	TRPC4 agonist	TRPC4 block	HEK293 MPD ctr-2	HEK293 MPD ctr 2-2	TRPC4 ctr mod	TRPC4/MOR inh 2	TRPC6 inh conf	TRPC6 act conf	others
COc1cccc(Nc2ccc([N+](=O)[O-])c3nonc23)c1	i	i	i	i	i	.	.	.	.	.	.
COc1ccc(C(=O)/C=C/c2cc(OC)c(O)c(OC)c2)c(F)c1	i	18*	i	i	i	288%*	i	54%*	i	i	108%*
CC1(c2ccc(OC(F)F)cc2)NC(=O)N(CC(=O)Nc2ccc(F)cc2)C1=O (configuration not stated)	i	i	i	i	i	.	.	.	.	.	.
CNC(=O)N(O)C1N(/N=C/c2cc(Br)ccc2O)C(=S)SC1(C)C (configuration not stated)	-6.7*	i	i	i	i	.	.	.	.	i	i	TRPC4 sel inh 2=i;TRPC4 spec=-12%*;HEK293 MPD ctr 2-1=i;HEK293 MPD ctr-1=-212%*
COc1ccc(-c2csc(N(CCCN(C)C)C(=O)c3ccccc3C)n2)cc1	-8.9*	i	i	i	i	.	.	.	.	62%*	i	TRPC4 sel inh 2=43%*;TRPC4 spec=i;HEK293 MPD ctr 2-1=i;HEK293 MPD ctr-1=i
O=C(CSc1ncccn1)N1CCC(Cc2ccccc2)CC1	i	i	i	i	i	.	.	.	.	.	.
CCOc1ccc(-c2ccc(SCC(=O)NC3CCCCC3)nn2)cc1	i	i	i	i	i	.	.	.	.	.	.
O=[N+]([O-])c1cccc2c(N3CCCC3)ccnc12	-8.9*	i	i	i	i	-360%*	95%*	-44%*	56%*	70%*	i
CC(=O)c1ccc(NC(=O)C(C)Sc2nnc(C3CCCCC3)o2)cc1 (configuration not stated)	i	i	i	i	i	.	.	.	.	.	.
CCN(CC)S(=O)(=O)c1ccc(NCCc2ccccn2)nc1	i	i	i	i	i	.	.	.	.	.	.
COCCCNC(=O)CCC(=O)Nc1ccc2nc(N3CCOCC3)cc(C)c2c1	-6.8*	i	i	i	i	.	.	.	.	64%*	i	TRPC4 sel inh 2=i;TRPC4 spec=-28%*;HEK293 MPD ctr 2-1=i;HEK293 MPD ctr-1=-360%*
CC(NCCC1(C(C)C)CCOC(C)(C)C1)c1cccs1 (configuration not stated)	i	i	i	i	i	.	.	.	.	.	.
CC(Nc1nc(-c2ccccc2)nc2ccccc12)c1ccccc1 (configuration not stated)	-7.3*	i	i	i	i	.	.	.	.	i	i	TRPC4 sel inh 2=i;TRPC4 spec=-9.5%*;HEK293 MPD ctr 2-1=i;HEK293 MPD ctr-1=i
Oc1ccccc1Nc1nc(NCc2ccco2)c2ccccc2n1	-8.5*	i	i	i	-6*	.	.	.	.	i	i	TRPC4 sel inh 2=74%*;TRPC4 spec=i;HEK293 MPD ctr 2-1=i;HEK293 MPD ctr-1=i
CSc1nc(C(=O)N2CCCC(C(=O)c3ccc(Cl)cc3)C2)cs1 (configuration not stated)	-5.9*	i	i	i	i	138%*	i	33%*	i	i	.
COc1ccc([N+](=O)[O-])cc1N(CC(O)CN(CC(C)C)CC(C)C)S(=O)(=O)c1ccccc1 (configuration not stated)	i	i	i	i	i	.	.	.	.	.	.
CCOC(=O)c1c(CN2CCN(C)CC2)n(C)c2cc(Br)c(OC)cc12	-5.5*	i	i	i	i	-113%*	i	-22%*	72%*	44%*	i
NC(=O)CSc1nnc(-c2cc3ccccc3o2)n1Cc1ccccc1	i	i	i	i	i	.	.	.	.	.	.
O=C(CCC(=O)NNc1nc2ccccc2c2nc(-c3ccccc3)nn12)NCCCN1CCOCC1	i	i	i	i	i	.	.	.	.	.	.
NCCN1C(=O)S/C(=C\c2ccc3c(c2)OCO3)C1=O	-5.4*	i	i	i	i	i	i	-9.5%*	42%*	36%*	i
OCC[C@H]1C[C@@H](O)[C@H](O)[C@@]2(CCCCO2)O1	-7.4*	i	i	i	i	.	.	.	.	i	i	TRPC4 sel inh 2=i;TRPC4 spec=i;HEK293 MPD ctr 2-1=i;HEK293 MPD ctr-1=i
CC(C)CCOC(=O)C[N+](C)(C)CCOC1CC2CCC1(C)C2(C)C (configuration not stated)	-5.7*	i	i	i	i	155%*	i	34%*	34%*	48%*	.
CN(C)c1ccc(Nc2nc(N)c3ccccc3n2)cc1	-7.3*	i	i	i	i	-182%*	90%*	-45%*	86%*	84%*	i
CCOc1cc(C(=O)NCCCNC(=O)c2cc(OCC)c(OCC)c(OCC)c2)cc(OCC)c1OCC	i	i	i	i	i	.	.	.	.	.	.
O=C(Nc1ccccc1Br)c1cc[n+]([O-])cc1	i	i	i	i	i	.	.	.	.	.	.
CC1CCN(Cc2c(C(=O)N/N=C/c3cc(Cl)ccc3O)nnn2-c2nonc2N)CC1	-5.5*	i	i	i	i	i	i	i	i	i	i
Brc1ccc(CN2CCN(Cc3c[nH]c4ccccc34)CC2)cc1	i	i	i	i	i	.	.	.	.	.	.
O=C(NCCc1ccc(F)cc1)Nc1ccc([N+](=O)[O-])cc1	i	i	i	i	i	.	.	.	.	.	.
